Test results taken from ChEMBL document CHEMBL6177935, “Design and synthesis of novel multi-target tetrabromophthalimides as CBS and Topo-II inhibitors and DNA intercalators” (RSC Med Chem, 2024).
Activity calls are given as the source filed them.

How the values were obtained:
DNA topoisomerase 2-beta [1] = target: T1, DNA topoisomerase 2-beta (Homo sapiens, UniProt Q02880); test: Inhibition of human topoisomerase IIB-mediated DNA fragmentation
Tubulin = test: (§1) Inhibition of [3H]-colchicine binding to biotinylated-tubulin (unknown origin) measured after 45 mins by scintillation counting analysis; assay type: protein-complex assay, Homo sapiens
Method in brief: (§2)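 Scintillation proximity assay run at 37 °C. Incubated 45 min at 37 °C, then the plate was read and percent inhibition calculated from raw counts.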

HCT-116 = test: Growth inhibition of human HCT-116 cells at 100 ug/ml measured after 48 hrs by SRB assay relative to control; assay type: functional; details: dose 100.0 µg/ml, pooled result: one value given for 15 cell lines, strains, targets or settings
Method in brief: (§3)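 SRB screen on fifteen human cancer lines. Cells seeded at 3×10^3 per well and left 24 h to attach. A single concentration of 100 µg/mL was tested in triplicate wells for 48 h, with 1% v/v DMSO as vehicle control. Cells fixed in 20% TCA, stained with 0.4% SRB and read at 570 nm. Survival fraction = OD treated/OD control.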

PC-3 = test: Growth inhibition of human PC-3 cells at 100 ug/ml measured after 48 hrs by SRB assay relative to control; assay type: functional; details: dose 100.0 µg/ml, pooled result: one value given for 15 cell lines, strains, targets or settings; method in brief: as §3
FaDu = test: Growth inhibition of human FaDu cells at 100 ug/ml measured after 48 hrs by SRB assay relative to control; assay type: functional; details: dose 100.0 µg/ml, pooled result: one value given for 15 cell lines, strains, targets or settings; method in brief: as §3
HeLa = test: Growth inhibition of human HeLa cells at 100 ug/ml measured after 48 hrs by SRB assay relative to control; assay type: functional; details: dose 100.0 µg/ml, pooled result: one value given for 15 cell lines, strains, targets or settings; method in brief: as §3
DNA topoisomerase 2-beta [2] = target: T1, DNA topoisomerase 2-beta; test: Inhibition of human topoisomerase IIB by sandwich ELISA
MCF7 = test: Growth inhibition of human MCF7 cells at 100 ug/ml measured after 48 hrs by SRB assay relative to control; assay type: functional; details: dose 100.0 µg/ml, pooled result: one value given for 15 cell lines, strains, targets or settings; method in brief: as §3
A-431 = test: Growth inhibition of human A-431 cells at 100 ug/ml measured after 48 hrs by SRB assay relative to control; assay type: functional; details: dose 100.0 µg/ml, pooled result: one value given for 15 cell lines, strains, targets or settings; method in brief: as §3
HN = test: Growth inhibition of human HN cells at 100 ug/ml measured after 48 hrs by SRB assay relative to control; assay type: functional; details: dose 100.0 µg/ml, pooled result: one value given for 15 cell lines, strains, targets or settings; method in brief: as §3
HepG2 = test: Growth inhibition of human HepG2 cells at 100 ug/ml measured after 48 hrs by SRB assay relative to control; assay type: functional; details: dose 100.0 µg/ml, pooled result: one value given for 15 cell lines, strains, targets or settings; method in brief: as §3
Caco-2 = test: Growth inhibition of human Caco-2 cells at 100 ug/ml measured after 48 hrs by SRB assay relative to control; assay type: functional; details: dose 100.0 µg/ml, pooled result: one value given for 15 cell lines, strains, targets or settings; method in brief: as §3
A-375 = test: Growth inhibition of human A-375 cells at 100 ug/ml measured after 48 hrs by SRB assay relative to control; assay type: functional; details: dose 100.0 µg/ml, pooled result: one value given for 15 cell lines, strains, targets or settings; method in brief: as §3
HEp-2 = test: Growth inhibition of human HEp-2 cells at 100 ug/ml measured after 48 hrs by SRB assay relative to control; assay type: functional; details: dose 100.0 µg/ml, pooled result: one value given for 15 cell lines, strains, targets or settings; method in brief: as §3
MDA-MB-468 = test: Growth inhibition of human MDA-MB-468 cells at 100 ug/ml measured after 48 hrs by SRB assay relative to control; assay type: functional; details: dose 100.0 µg/ml, pooled result: one value given for 15 cell lines, strains, targets or settings; method in brief: as §3
NCI-H1299 = test: Growth inhibition of human NCI-H1299 cells at 100 ug/ml measured after 48 hrs by SRB assay relative to control; assay type: functional; details: dose 100.0 µg/ml, pooled result: one value given for 15 cell lines, strains, targets or settings; method in brief: as §3
HNO 97 cell line = test: Growth inhibition of human HNO 97 cells at 100 ug/ml measured after 48 hrs by SRB assay relative to control; assay type: functional; details: dose 100.0 µg/ml, pooled result: one value given for 15 cell lines, strains, targets or settings; method in brief: as §3
A549 = test: Growth inhibition of human A549 cells at 100 ug/ml measured after 48 hrs by SRB assay relative to control; assay type: functional; details: dose 100.0 µg/ml, pooled result: one value given for 15 cell lines, strains, targets or settings; method in brief: as §3
Tubulin (Homo sapiens) = Tubulin (Homo sapiens) (UniProt P68371+Q9H4B7+P0DPH7+P68366+Q13509+Q71U36+P04350+Q3ZCM7+P07437+P68363+Q9BQE3+Q6PEY2+Q13885+Q9BVA1+Q9BUF5); test: as §1; assay type: protein-complex assay; method in brief: as §2

T1 sequence (Q02880 whole entry, the tested form may be a part): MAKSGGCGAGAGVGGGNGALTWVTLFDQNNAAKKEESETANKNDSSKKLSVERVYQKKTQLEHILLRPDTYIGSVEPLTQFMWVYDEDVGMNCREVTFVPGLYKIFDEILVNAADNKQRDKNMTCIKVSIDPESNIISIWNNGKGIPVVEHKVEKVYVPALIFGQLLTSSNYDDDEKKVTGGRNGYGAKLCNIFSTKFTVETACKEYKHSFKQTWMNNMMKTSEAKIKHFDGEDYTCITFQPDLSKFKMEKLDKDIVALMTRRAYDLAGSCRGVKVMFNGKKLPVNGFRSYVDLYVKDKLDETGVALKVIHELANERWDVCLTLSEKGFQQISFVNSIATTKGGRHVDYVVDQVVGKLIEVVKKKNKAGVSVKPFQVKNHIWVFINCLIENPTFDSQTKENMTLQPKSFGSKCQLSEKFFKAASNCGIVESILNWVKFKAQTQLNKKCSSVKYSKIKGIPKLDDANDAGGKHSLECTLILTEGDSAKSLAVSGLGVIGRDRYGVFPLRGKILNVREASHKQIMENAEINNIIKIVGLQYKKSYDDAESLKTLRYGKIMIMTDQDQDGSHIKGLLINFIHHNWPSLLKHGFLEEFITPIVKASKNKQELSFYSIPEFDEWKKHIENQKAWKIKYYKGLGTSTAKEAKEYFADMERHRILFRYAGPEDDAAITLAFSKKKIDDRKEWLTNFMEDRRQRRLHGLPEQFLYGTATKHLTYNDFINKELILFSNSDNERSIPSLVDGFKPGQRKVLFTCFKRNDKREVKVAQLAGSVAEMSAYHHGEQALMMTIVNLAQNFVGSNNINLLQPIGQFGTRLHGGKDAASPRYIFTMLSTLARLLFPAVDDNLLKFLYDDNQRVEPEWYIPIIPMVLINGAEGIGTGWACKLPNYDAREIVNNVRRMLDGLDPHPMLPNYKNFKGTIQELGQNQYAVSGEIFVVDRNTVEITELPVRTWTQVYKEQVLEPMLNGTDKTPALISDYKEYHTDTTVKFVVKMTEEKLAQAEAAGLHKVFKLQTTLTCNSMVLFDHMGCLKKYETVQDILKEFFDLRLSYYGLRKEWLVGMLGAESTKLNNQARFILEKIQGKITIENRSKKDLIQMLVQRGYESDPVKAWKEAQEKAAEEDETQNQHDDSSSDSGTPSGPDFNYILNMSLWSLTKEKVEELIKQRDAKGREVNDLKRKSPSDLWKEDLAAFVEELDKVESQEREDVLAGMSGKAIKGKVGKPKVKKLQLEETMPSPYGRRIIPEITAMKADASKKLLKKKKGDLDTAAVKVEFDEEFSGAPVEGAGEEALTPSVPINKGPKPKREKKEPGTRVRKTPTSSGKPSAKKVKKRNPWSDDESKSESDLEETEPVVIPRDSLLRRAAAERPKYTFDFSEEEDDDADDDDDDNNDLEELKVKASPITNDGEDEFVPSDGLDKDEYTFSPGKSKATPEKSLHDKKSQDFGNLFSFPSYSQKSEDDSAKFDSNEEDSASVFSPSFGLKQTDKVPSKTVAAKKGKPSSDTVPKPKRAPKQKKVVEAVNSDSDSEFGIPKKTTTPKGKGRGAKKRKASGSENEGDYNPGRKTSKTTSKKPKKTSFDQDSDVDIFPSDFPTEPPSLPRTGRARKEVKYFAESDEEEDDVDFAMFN

COc1cc([C@@H]2c3cc4c(cc3[C@@H](O[C@@H]3O[C@@H]5CO[C@@H](C)O[C@H]5[C@H](O)[C@H]3O)[C@H]3COC(=O)[C@H]23)OCO4)cc(OC)c1O
active: inhibition (DNA topoisomerase 2-beta [1])

CC(=O)n1c(-c2ccc(N3C(=O)c4c(Br)c(Br)c(Br)c(Br)c4C3=O)cc2)nc2ccccc21
6.94 µM: IC50 (Tubulin)
active: growth inhibition (GI) (HCT-116) | growth inhibition (GI) (PC-3) | growth inhibition (GI) (FaDu) | growth inhibition (GI) (HeLa) | inhibition (DNA topoisomerase 2-beta [1]) | inhibition (DNA topoisomerase 2-beta [2]) | growth inhibition (GI) (MCF7) | growth inhibition (GI) (A-431) | growth inhibition (GI) (HN) | growth inhibition (GI) (HepG2) | growth inhibition (GI) (Caco-2) | growth inhibition (GI) (A-375) | growth inhibition (GI) (HEp-2) | growth inhibition (GI) (MDA-MB-468) | growth inhibition (GI) (NCI-H1299) | growth inhibition (GI) (HNO 97 cell line) | growth inhibition (GI) (A549)

O=C1c2c(Br)c(Br)c(Br)c(Br)c2C(=O)N1c1nnn[nH]1
active: inhibition (Tubulin (Homo sapiens)) | growth inhibition (GI) (HCT-116) | growth inhibition (GI) (PC-3) | growth inhibition (GI) (FaDu) | growth inhibition (GI) (HeLa) | inhibition (DNA topoisomerase 2-beta [1]) | inhibition (DNA topoisomerase 2-beta [2]) | growth inhibition (GI) (MCF7) | growth inhibition (GI) (A-431) | growth inhibition (GI) (HN) | growth inhibition (GI) (HepG2) | growth inhibition (GI) (Caco-2) | growth inhibition (GI) (A-375) | growth inhibition (GI) (HEp-2) | growth inhibition (GI) (MDA-MB-468) | growth inhibition (GI) (NCI-H1299) | growth inhibition (GI) (HNO 97 cell line) | growth inhibition (GI) (A549)

CC(=O)N1C(=O)c2c(Br)c(Br)c(Br)c(Br)c2C1=O
active: growth inhibition (GI) (HCT-116) | growth inhibition (GI) (PC-3) | growth inhibition (GI) (FaDu) | growth inhibition (GI) (HeLa) | growth inhibition (GI) (MCF7) | growth inhibition (GI) (A-431) | growth inhibition (GI) (HN) | growth inhibition (GI) (HepG2) | growth inhibition (GI) (Caco-2) | growth inhibition (GI) (A-375) | growth inhibition (GI) (HEp-2) | growth inhibition (GI) (MDA-MB-468) | growth inhibition (GI) (NCI-H1299) | growth inhibition (GI) (HNO 97 cell line) | growth inhibition (GI) (A549)

O=C1c2c(Br)c(Br)c(Br)c(Br)c2C(=O)N1c1ccc([Se][Se]c2ccc(N3C(=O)c4c(Br)c(Br)c(Br)c(Br)c4C3=O)cc2)cc1
active: growth inhibition (GI) (HCT-116) | growth inhibition (GI) (PC-3) | growth inhibition (GI) (FaDu) | growth inhibition (GI) (HeLa) | growth inhibition (GI) (MCF7) | growth inhibition (GI) (A-431) | growth inhibition (GI) (HN) | growth inhibition (GI) (HepG2) | growth inhibition (GI) (Caco-2) | growth inhibition (GI) (A-375) | growth inhibition (GI) (HEp-2) | growth inhibition (GI) (MDA-MB-468) | growth inhibition (GI) (NCI-H1299) | growth inhibition (GI) (HNO 97 cell line) | growth inhibition (GI) (A549)

CC(=O)NC(=S)NN1C(=O)c2c(Br)c(Br)c(Br)c(Br)c2C1=O
active: growth inhibition (GI) (HCT-116) | growth inhibition (GI) (PC-3) | growth inhibition (GI) (FaDu) | growth inhibition (GI) (HeLa) | growth inhibition (GI) (MCF7) | growth inhibition (GI) (A-431) | growth inhibition (GI) (HN) | growth inhibition (GI) (HepG2) | growth inhibition (GI) (Caco-2) | growth inhibition (GI) (A-375) | growth inhibition (GI) (HEp-2) | growth inhibition (GI) (MDA-MB-468) | growth inhibition (GI) (NCI-H1299) | growth inhibition (GI) (HNO 97 cell line) | growth inhibition (GI) (A549)
